How the values were obtained:
HT-29 = assay: Growth inhibition of human HT-29 cells after 72 hrs by CellTiter-Glo reagent based assay; type: functional; conditions: HT-29, 72 h
Outline: (§1)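 Cancer cell lines (PC3 prostate, HT29 colorectal carcinoma, MDA-MB-231 breast) were screened by quantitative high-throughput screening in whole cells, and CC50 values were derived.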

BJ = assay: Growth inhibition of human BJ cells after 72 hrs by CellTiter-Glo reagent based assay; type: cell-based
Outline: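 Normal human foreskin fibroblast (BJ) counter-screen for cytotoxicity, with drug tested at 10 μM.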

Jurkat E6.1 = assay: Growth inhibition of human Jurkat E6-1 cells after 72 hrs by CellTiter-Glo reagent based assay; type: functional, cell-based
REH = assay: Growth inhibition of human REH cells after 72 hrs by CellTiter-Glo reagent based assay; type: functional, cell-based
PC-3 = assay: Growth inhibition of human PC3 cells after 72 hrs by CellTiter-Glo reagent based assay; type: functional; conditions: PC-3, 72 h; outline: as §1
Raji = assay: Growth inhibition of human Raji cells after 72 hrs by CellTiter-Glo reagent based assay; type: functional, cell-based
[1] = Growth inhibition of mouse CPC300 cells after 72 hrs by CellTiter-Glo reagent based assay; type: functional, cell-based
697 = assay: Growth inhibition of human 697 cells after 72 hrs by CellTiter-Glo reagent based assay; type: functional, cell-based
MDA-MB-231 = assay: Growth inhibition of human MDA-MB-231 cells after 72 hrs by CellTiter-Glo reagent based assay; type: functional; conditions: MDA-MB-231, 72 h; outline: as §1
[2] = Growth inhibition of human NALM16 cells after 72 hrs by CellTiter-Glo reagent based assay; type: functional, cell-based
[3] = Mus musculus, CPC300, 72 h, read-out: EC50
[4] = Homo sapiens, 697, 72 h, read-out: EC50
[5] = Homo sapiens, NALM16, 72 h, read-out: EC50
[6] = Homo sapiens, REH, 72 h, read-out: EC50
[7] = Homo sapiens, Raji, 72 h, read-out: EC50

| EC50 (Jurkat E6.1; jurkat e6.1) | EC50 (Raji; raji) | EC50 (Jurkat E6.1; Homo sapiens, Jurkat E6.1, 72 h, read-out: EC50) [µM] | EC50 (Raji; [7]) [µM] | SMILES | CC50 (HT-29) [µM] | EC50 (BJ) [µM] | EC50 (REH; reh) | CC50 (PC-3) [µM] | EC50 [1, 3] [µM] | EC50 697; 697 | CC50 (MDA-MB-231) [µM] | EC50 ([2]; nalm16) | EC50 ([1]; cpc300) | EC50 697; [4] [µM] | EC50 [2, 5] [µM] | EC50 (REH; [6]) [µM] |
| --- | --- | --- | --- | --- | --- | --- | --- | --- | --- | --- | --- | --- | --- | --- | --- | --- |
| Not Active | Not Active | – | – | CC1=C(CC(=O)NCCCN(C)C)c2cc(F)ccc2/C1=C\c1nc2ccccc2s1 | 1.05 | > 7.57 | Not Active | 3.25 | 65 | Not Active | 1.93 | – | – | – | 0.35 | – |
| Not Active | Not Active | – | – | CC1=C(CC(=O)N(C)CCN(C)C)c2cc(F)ccc2/C1=C\c1nc2ccccc2s1 | 2.02 | > 7.57 | Not Active | 5.88 | – | Not Active | 3.8 | – | Not Active | – | 0.3 | – |
| Not Active | Not Active | – | – | CSc1ccc(/C=C2/C(C)=C(CC(=O)N3CCN(CCN(C)C)CC3)c3cc(F)ccc32)cc1 | 2.17 | > 7.57 | Not Active | 6.23 | 27 | Not Active | 4.05 | – | – | – | 1.9 | – |
| Not Active | – | – | – | CSc1ccc(/C=C2/C(C)=C(CC(=O)N3CCCN(C)CC3)c3cc(F)ccc32)cc1 | 2.94 | > 7.57 | Not Active | 7.35 | – | Not Active | 7.21 | – | Not Active | – | 0.49 | – |
| – | – | 1.3 | 2.6 | CC1=C(CC(=O)NCc2ccccc2)c2cc(F)ccc2/C1=C\c1ccc([S+](C)[O-])cc1 (centres undefined) | 0.5 | > 7.57 | – | 2.64 | 120 | – | 0.78 | – | – | 4.1 | 1.3 | 3.3 |
| Not Active | Not Active | – | – | CSc1ccc(/C=C2/C(C)=C(CC(=O)NCCN(C)C)c3cc(F)ccc32)cc1 | 0.65 | > 7.57 | Not Active | 3.12 | – | Not Active | 2.67 | Not Active | Not Active | – | – | – |
| Not Active | – | – | 21 | CCN(CC)CCCNC(=O)CC1=C(C)/C(=C/c2ccc(SC)cc2)c2ccc(F)cc21 | 1.53 | > 7.57 | Not Active | 4.33 | – | Not Active | 3.19 | – | Not Active | – | – | – |
| Not Active | – | – | 76 | CSc1ccc(/C=C2/C(C)=C(CC(=O)N3CCC[C@H]3CN3CCCC3)c3cc(F)ccc32)cc1 | 1.55 | > 7.57 | Not Active | 5.1 | – | Not Active | 4.16 | – | Not Active | – | – | – |
| Not Active | Not Active | – | – | CSc1ccc(/C=C2/C(C)=C(CC(=O)N3CCN(c4ccncc4)CC3)c3cc(F)ccc32)cc1 | 1.13 | > 7.57 | Not Active | 2.76 | 50 | Not Active | 3.08 | Not Active | – | – | – | – |
| Not Active | – | – | 47 | CC1=C(CC(=O)NCCN2CCCC2)c2cc(F)ccc2/C1=C\c1nc2ccccc2s1 | 1.21 | > 7.57 | – | 4.94 | – | Not Active | 3.56 | Not Active | Not Active | – | – | 18 |
| Not Active | – | – | 0.83 | CSc1ccc(/C=C2/C(C)=C(CC(=O)N(C)CCN(C)C)c3cc(F)ccc32)cc1 | 1.83 | > 7.57 | Not Active | 5.63 | – | Not Active | 3.98 | – | Not Active | – | 0.071 | – |

Second part, the molecule before the results:

| SMILES | EC50 (Jurkat E6.1; jurkat e6.1) | EC50 (Raji; raji) | EC50 (Jurkat E6.1; Homo sapiens, Jurkat E6.1, 72 h, read-out: EC50) [µM] | EC50 (Raji; [7]) [µM] | CC50 (HT-29) [µM] | EC50 (BJ) [µM] | EC50 (REH; reh) | CC50 (PC-3) [µM] | EC50 [1, 3] [µM] | EC50 697; 697 | CC50 (MDA-MB-231) [µM] | EC50 ([2]; nalm16) | EC50 ([1]; cpc300) | EC50 697; [4] [µM] | EC50 [2, 5] [µM] | EC50 (REH; [6]) [µM] |
| --- | --- | --- | --- | --- | --- | --- | --- | --- | --- | --- | --- | --- | --- | --- | --- | --- |
| CC1=C(CC(=O)N2CCN(c3ccncc3)CC2)c2cc(F)ccc2/C1=C\c1nc2ccccc2s1 | Not Active | Not Active | – | – | 5.25 | > 7.57 | Not Active | 12.3 | 72 | Not Active | 7.71 | Not Active | – | – | – | – |
| COc1cc(/C=C2/C(C)=C(CC(=O)N(C)CCN(C)C(=O)[C@@H](N)C(C)C)c3cc(F)ccc32)cc(OC)c1OC | Not Active | Not Active | – | – | 10.7 | > 7.57 | – | 17.7 | – | – | 18.8 | Not Active | Not Active | 0.96 | – | – |
| COc1cc(/C=C2/C(C)=C(CC(=O)N3CCN(c4ccncc4)CC3)c3cc(F)ccc32)cc(OC)c1OC | Not Active | Not Active | – | – | 2.79 | > 7.57 | – | 5.45 | – | Not Active | 6.5 | Not Active | Not Active | – | – | 27 |
| CSc1ccc(/C=C2/C(C)=C(CC(=O)N3CCN(CCCN(C)C)CC3)c3cc(F)ccc32)cc1 | Not Active | – | – | 76 | 1.69 | > 7.57 | Not Active | 4.28 | – | Not Active | 3.77 | – | Not Active | – | – | – |
| CC1=C(CC(=O)N2CCN(CCCN(C)C)CC2)c2cc(F)ccc2/C1=C\c1nc2ccccc2s1 | Not Active | Not Active | – | – | 1.62 | > 7.57 | Not Active | 4.21 | – | Not Active | 2.9 | – | Not Active | – | 0.097 | – |
| CSc1ccc(/C=C2/C(C)=C(CC(=O)NCc3ccccc3)c3cc(F)ccc32)cc1 | – | – | – | – | 1.52 | – | – | 16.4 | – | – | 3.61 | – | – | – | – | – |
| CSc1ccc(/C=C2/C(C)=C(CC(=O)N3CCC(N4CCCCC4)CC3)c3cc(F)ccc32)cc1 | – | – | – | – | 1.06 | – | – | 4.06 | – | – | 2.61 | – | – | – | – | – |
| CC1=C(CC(=O)N(C)CCCN(C)C)c2cc(F)ccc2/C1=C\c1ccc([S+](C)[O-])cc1 (centres undefined) | – | – | – | – | 38.9 | – | – | > 50 | – | – | > 50 | – | – | – | – | – |

Source: ChEMBL document CHEMBL4043244, “Diverse amide analogs of sulindac for cancer treatment and prevention” (Bioorg Med Chem Lett, 2017)
